Results published in ChEMBL document CHEMBL4020814, “Synthesis, Binding Mode, and Antihyperglycemic Activity of Potent and Selective (5-Imidazol-2-yl-4-phenylpyrimidin-2-yl)[2-(2-pyridylamino)ethyl]amine Inhibitors of Glycogen Synthase Kinase 3” (J Med Chem, 2017).

How the values were obtained:
Mus musculus = species on record: Mus musculus; assay: Antidiabetic activity in diabetic db/db mouse assessed as time required for improved glucose disposal by oral glucose tolerance test; format: functional
How it was run: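 db/db mice, 6–8 per group, fasted ~6 h (food removed 3 h before prebleed), dosed orally at −4.5 and −0.5 h relative to oral glucose (vehicle 10% captisol). Tail-snip blood glucose was read by glucometer or analyzer; plasma insulin was measured by ELISA.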

[1] = Stability in rat liver microsomes assessed as half life; format: ADME, microsome
[2] = Stability in dog liver microsomes assessed as half life; format: ADME, Canis lupus familiaris, microsome
[3] = Inhibition of GSK3 expressed in CHO-IR cells expressing human insulin receptor assessed as glycogen synthase activation after 30 mins by filter paper assay; format: cell-based, Cavia porcellus
[4] = Inhibition of human GSK3 using biotin-CREB peptide substrate after 1 hr by scintillation counting method
[5] = Plasma concentration in diabetic db/db mouse at 30 mg/kg administered at 4.5 and 0.5 hrs prior to oral glucose challenge measured 20 mins post second dose; details: plasma
[6] = Stability in human liver microsomes assessed as half life; format: ADME, microsome
Rattus norvegicus = assay: Antidiabetic activity in diabetic ZDF fa/fa rat assessed as reduction in plasma glucose AUC at 8 mg/kg administered 4.5 and 0.5 hrs prior to oral glucose challenge by oral glucose tolerance test; format: functional; design: scale not given: the % may be the effect or the level left
How it was run: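 Obese 10-week-old ZDF (fa/fa) rats, n = 8/group, fasted overnight, given 8 mg/kg orally at 4.5 and 0.5 h before oral glucose challenge. Efficacy is the percent reduction in plasma glucose AUC versus untreated animals. Formulations were 15% captisol, 1% CMC or water with pH adjusted.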

[7] = Oral bioavailability in diabetic ZDF fa/fa rat at 8 mg/kg administered 4.5 and 0.5 hrs prior to oral glucose challenge; format: ADME, organism-based; details: in vivo
[8] = Half life in diabetic ZDF fa/fa rat at 8 mg/kg administered 4.5 and 0.5 hrs prior to oral glucose challenge; format: ADME, organism-based; details: in vivo

| half-life [1] | half-life [2] | EC50 [3] | IC50 [4] | SMILES | further results |
| --- | --- | --- | --- | --- | --- |
|  |  |  |  | Cc1c(C)c2c(c(C)c1O)CCC(C)(COc1ccc(CC3SC(=O)NC3=O)cc1)O2 (stereo not given) [TROGLITAZONE] | Time (Mus musculus): <=2 weeks |
| > 30 min | > 30 min | 810 nM | 19 nM | Cc1cc(Cl)ccc1-c1nc(NCCNc2ccc([N+](=O)[O-])c(N)n2)ncc1-c1ncc[nH]1 |  |
| > 30 min | > 30 min | 5920 nM | 51 nM | Nc1nc(NCCNc2ncc(-c3ncc[nH]3)c(-c3ccc(C(F)(F)F)cc3)n2)ccc1[N+](=O)[O-] |  |
| > 30 min | > 30 min |  | 32 nM | Nc1nc(NCCNc2ncc(-c3ncc[nH]3)c(-c3cc(F)ccc3Cl)n2)ccc1[N+](=O)[O-] |  |
| > 30 min | > 30 min | 50 nM | 4 nM | Cc1ccc(-c2nc(NCCNc3ccc([N+](=O)[O-])c(N)n3)ncc2-c2ncc[nH]2)c(Br)c1 |  |
| > 30 min | > 30 min | 260 nM | 6 nM | Nc1nc(NCCNc2ncc(-c3ncc[nH]3)c(-c3ccc(Cl)cc3Br)n2)ccc1[N+](=O)[O-] | concentration at 20 min [5]: 13000 ng/mL |
|  |  | 290 nM | 8 nM | Cc1c[nH]c(-c2cnc(NCCNc3ccc([N+](=O)[O-])cn3)nc2-c2ccc(Cl)cc2Cl)n1 | concentration at 20 min [5]: 19000 ng/mL |
|  |  | 1300 nM | 11 nM | N#Cc1ccc(-c2nc(NCCNc3ccc([N+](=O)[O-])cn3)ncc2-n2ccnc2)cc1 | concentration at 20 min [5]: 5000 ng/mL |
| > 30 min | > 30 min | 420 nM | 7 nM | Nc1nc(NCCNc2ncc(-c3ncc[nH]3)c(-c3ccc(F)cc3Cl)n2)ccc1[N+](=O)[O-] |  |
| > 30 min | > 30 min | 500 nM | 5 nM | Nc1nc(NCCNc2ncc(-c3ncc[nH]3)c(-c3ccc(Br)cc3F)n2)ccc1[N+](=O)[O-] |  |
| > 30 min | > 30 min | > 10000 nM | 7 nM | N#Cc1ccc(-c2nc(NCCNc3ccc([N+](=O)[O-])c(N)n3)ncc2-c2ncc[nH]2)cc1 |  |
|  |  | 150 nM | 7 nM | Nc1nc(NCCNc2ncc(CO)c(-c3ccc(Cl)cc3Cl)n2)ccc1[N+](=O)[O-] | concentration at 20 min [5]: 12000 ng/mL |
| > 30 min | > 30 min | 510 nM | 4 nM | N#Cc1ccc(NCCNc2ncc(-c3ncc[nH]3)c(-c3ccc(Cl)cc3Cl)n2)nc1 | half-life [6]: 33 min; Activity (Rattus norvegicus): 18%; concentration at 20 min [5]: 29000 ng/mL; bioavailability [7]: 21%; half-life [8]: 52 min |
| > 30 min | > 30 min |  | 2860 nM | Clc1ccc(-c2nc(NCCNc3ccccn3)ncc2-c2ncc[nH]2)c(Cl)c1 |  |
| > 30 min | > 30 min | 240 nM | 7 nM | Nc1nc(NCCNc2ncc(-c3ncc[nH]3)c(-c3ccccc3Br)n2)ccc1[N+](=O)[O-] |  |
| > 30 min | > 30 min | 2500 nM | 31 nM | Nc1nc(NCCNc2ncc(-c3ncc[nH]3)c(-c3ccc(Cl)cc3)n2)ccc1[N+](=O)[O-] |  |
| > 30 min | > 30 min | 6880 nM | 38 nM | Nc1nc(NCCNc2ncc(-c3ncc[nH]3)c(-c3cc(F)c(F)cc3F)n2)ccc1[N+](=O)[O-] |  |
|  |  | 790 nM | 25 nM | N#Cc1ccc(NCCNc2ncc(-n3ccnc3)c(-c3ccc(Cl)cc3Cl)n2)nc1 | concentration at 20 min [5]: 13000 ng/mL |
| > 30 min | > 30 min | 220 nM | 4 nM | Nc1nc(NCCNc2ncc(-c3ncc[nH]3)c(-c3ccc(F)cc3Br)n2)ccc1[N+](=O)[O-] |  |
|  |  | 70 nM | 7 nM | Nc1nc(NCCNc2ncc(N3CCOCC3)c(-c3ccc(Cl)cc3Cl)n2)ccc1[N+](=O)[O-] | concentration at 20 min [5]: 1000 ng/mL |
| > 30 min | > 30 min | 2190 nM | 19 nM | Nc1nc(NCCNc2ncc(-c3ncc[nH]3)c(-c3cc(F)c(Cl)cc3F)n2)ccc1[N+](=O)[O-] |  |
| > 30 min | > 30 min | 730 nM | 12 nM | Nc1nc(NCCNc2ncc(-c3ncc[nH]3)c(-c3ccccc3Cl)n2)ccc1[N+](=O)[O-] |  |
| > 30 min | > 30 min | 1240 nM | 35 nM | FC(F)(F)c1ccc(NCCNc2ncc(-c3ncc[nH]3)c(-c3ccc(Cl)cc3Cl)n2)nc1 |  |
|  |  |  |  | CN(C)C(=N)NC(=N)N [METFORMIN] | Time (Mus musculus): <=2 weeks |
|  |  | 120 nM | 2 nM | Cc1c[nH]c(-c2cnc(NCCNc3ccc([N+](=O)[O-])c(N)n3)nc2-c2ccc(Cl)cc2Cl)n1 | Activity (Rattus norvegicus): 24%; concentration at 20 min [5]: 10000 ng/mL; bioavailability [7]: 7%; half-life [8]: 58 min |

| half-life [1] | half-life [2] | EC50 [3] | IC50 [4] | SMILES | further results |
| --- | --- | --- | --- | --- | --- |
|  |  | 50 nM | 6 nM | CN1CCN(c2cnc(NCCNc3ccc([N+](=O)[O-])c(N)n3)nc2-c2ccc(Cl)cc2Cl)CC1 | concentration at 20 min [5]: 3000 ng/mL |
|  |  | 5000 nM | 19 nM | N#Cc1ccc(-c2nc(NCCNc3ccc([N+](=O)[O-])cn3)ncc2-c2ncc[nH]2)cc1 | concentration at 20 min [5]: 1000 ng/mL |
| > 30 min | > 30 min | 3000 nM | 47 nM | Nc1nc(NCCNc2ncc(-c3ncc[nH]3)c(-c3cc(F)ccc3F)n2)ccc1[N+](=O)[O-] |  |
|  |  | 10000 nM | 31 nM | O=[N+]([O-])c1ccc(NCCNc2ncc(-c3nnn[nH]3)c(-c3ccc(Cl)cc3Cl)n2)nc1 |  |
|  |  | 3840 nM | 223 nM | FC(F)(F)c1ccc(NCCNc2ncc(-n3ccnc3)c(-c3ccc(Cl)cc3Cl)n2)nc1 |  |
|  |  | 290 nM | 10 nM | Nc1cnc(NCCNc2ccc([N+](=O)[O-])c(N)n2)nc1-c1ccc(Cl)cc1Cl | concentration at 20 min [5]: 1000 ng/mL |
| > 30 min | > 30 min | 1020 nM | 5 nM | Nc1nc(NCCNc2ncc(-c3ncc[nH]3)c(-c3ccc(Cl)cc3F)n2)ccc1[N+](=O)[O-] |  |
|  |  | 30 nM | 4 nM | CN1CCN(c2cnc(NCCNc3ccc([N+](=O)[O-])c(N)n3)nc2-c2ccc(Cl)cc2Cl)C(=O)C1 | concentration at 20 min [5]: 4000 ng/mL |
|  |  | 110 nM | 32 nM | O=[N+]([O-])c1ccc(NCCN(CCN2CCCCCC2)c2ncc(-n3ccnc3)c(-c3ccc(Cl)cc3Cl)n2)nc1 |  |
|  |  | > 10000 nM | 35 nM | N#Cc1ccc(-c2nc(NCCNc3ccc([N+](=O)[O-])cn3)ncc2C(=O)O)cc1 |  |
| > 30 min | > 30 min | 370 nM | 4 nM | O=[N+]([O-])c1ccc(NCCNc2ncc(-c3ncc[nH]3)c(-c3ccc(Cl)cc3Cl)n2)nc1 | Activity (Rattus norvegicus): 29%; concentration at 20 min [5]: 97000 ng/mL; bioavailability [7]: 33%; half-life [8]: 143 min |
| > 30 min | > 30 min | 430 nM | 4 nM | Nc1nc(NCCNc2ncc(-c3ncc[nH]3)c(-c3ccc(Br)cc3Cl)n2)ccc1[N+](=O)[O-] |  |
| > 30 min | > 30 min | 2280 nM | 13 nM | Nc1nc(NCCNc2ncc(-c3ncc[nH]3)c(-c3cc(F)c(Cl)cc3Cl)n2)ccc1[N+](=O)[O-] |  |
|  |  | 170 nM | 34 nM | Nc1nc(NCCNc2ncc(-c3nc(C(F)(F)F)c[nH]3)c(-c3ccc(Cl)cc3Cl)n2)ccc1[N+](=O)[O-] |  |
|  |  | 390 nM | 9 nM | CS(=O)(=O)Nc1cnc(NCCNc2ccc([N+](=O)[O-])c(N)n2)nc1-c1ccc(Cl)cc1Cl |  |
|  |  | 1200 nM | 53 nM | O=[N+]([O-])c1ccc(NCCNc2ncc(-n3ccnc3)c(-c3ccc(Cl)cc3)n2)nc1 |  |
| > 30 min | > 30 min |  | 249 nM | COc1cc(Cl)ccc1-c1nc(NCCNc2ccc([N+](=O)[O-])c(N)n2)ncc1-c1ncc[nH]1 |  |
| > 30 min | > 30 min | 3300 nM | 13 nM | Nc1nc(NCCNc2ncc(-c3ncc[nH]3)c(-c3ccc(F)cc3C(F)(F)F)n2)ccc1[N+](=O)[O-] |  |
|  |  | > 10000 nM | 110 nM | CC(C)(C)NC(=O)c1cnc(NCCNc2ccc([N+](=O)[O-])cn2)nc1-c1ccc(C#N)cc1 |  |
|  |  | 6100 nM | 29 nM | O=[N+]([O-])c1ccc(NCCNc2ncc(-n3ccnc3)c(-c3ccc(N4CCOCC4)cc3)n2)nc1 |  |
|  |  | 8300 nM | 51 nM | N#Cc1ccc(-c2nc(NCCNc3ccc([N+](=O)[O-])cn3)ncc2C(=O)OCCO)cc1 |  |
|  |  | 900 nM | 31 nM | O=[N+]([O-])c1ccc(NCCNc2ncc(-n3ccnc3)c(-c3ccc(F)cc3F)n2)nc1 |  |
| > 30 min | > 30 min | 5650 nM | 9 nM | Nc1nc(NCCNc2ncc(-c3ncc[nH]3)c(-c3ccc(F)cc3F)n2)ccc1[N+](=O)[O-] |  |
|  |  | 300 nM | 6 nM | O=[N+]([O-])c1ccc(NCCNc2ncc(-n3ccnc3)c(-c3ccc(Cl)cc3Cl)n2)nc1 |  |
|  |  | 2500 nM | 40 nM | O=[N+]([O-])c1ccc(NCCNc2ncc(-n3ccnc3)c(-c3ccc(C(F)(F)F)cc3)n2)nc1 |  |

| SMILES | half-life [1] | half-life [2] | EC50 [3] | IC50 [4] | further results |
| --- | --- | --- | --- | --- | --- |
| CCOC(=O)c1c(-c2ccc(C(N)=O)cc2)nc(NCCNc2ccc([N+](=O)[O-])cn2)nc1-c1ccc([N+](=O)[O-])cc1 |  |  | 18000 nM | 150 nM |  |
